Results filed as inconclusive are left out. Activity calls are given as the source filed them.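 The calls were made as follows, unless noted: active = growth inhibition above 25% in both replicates, a cutoff set 3 SD above the mean; inconclusive = above 25% in only one replicate; inactive = the rest.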
Tests used:
[1] = S. cerevisiae growth inhibition in permissive medium (OD615), pilot counter-assay for S. cerevisiae lifespan shortening project, permissive growth control (AID 705); conditions: OD615, 24 h, at 10 µM, stronger effect = higher value
Summary of the method: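 Material: engineered DeaD yeast; compound dosing: one dose 10 µM, DMSO 0.25% final; measure: yeast growth inhibition indicated by reduced 24 h OD615; detection: OD615 turbidity read; incubation: cells pre-grown 4 h, then 24 h compound exposure, 30 °C humidified; medium: permissive synthetic complete medium with raffinose and galactose carbon sources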

[2] = S. cerevisiae growth inhibition in restrictive medium, OD615, pilot screen, restrictive growth control, yeast lifespan reduction project (AID 706;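 active = growth inhibition above a set limit, 3 SD over mean compound inhibition, in both replicates, cut at about 43% in these data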;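 also: modified DeaD lifespan yeast strain shifted to restrictive glucose medium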); conditions: OD615, 48 h, at 10 µM, stronger effect = higher value
Summary of the method: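 material = engineered S. cerevisiae DeaD strain | medium = glucose-based CSMM-D restrictive medium | times = 4 h pre-incubation, 48 h exposure at 30 °C | technique = OD615 absorbance reading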

[3] = doxorubicin toxicity protection in MRP-1 cells – H69AR cells, CellTiter-Glo, duplicate, MRP-1 activator project, pilot screen (AID 807;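 active = viability increase at or above a cutoff of the median across tested compounds plus 3 SD, cut at about 8.5% in these data, passing the limit was not always enough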;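 also: compound pretreatment 18-22 h then 72 h combined with doxorubicin; 0% = doxorubicin alone and 100% = vehicle without doxorubicin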); conditions: H69AR viability with doxorubicin, CellTiter-Glo luminescence; at 10 µM; stronger effect = higher value
[4] = viability of HCT116 without oncogenic beta-catenin – human colon tumor cells, pilot screen (AID 823;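 active = cell viability at or below a set limit in both duplicate runs, the limit being the all-compound median minus 4 SD, cut at about 23% in these data, passing the limit was not always enough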;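 also: 0% = wells killed by 20 µM Hyamine and 100% = untreated DMSO cell wells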); conditions: HCT116 beta-catenin knockout viability, CellTiter-Glo, 60 h; at 10 µM; stronger effect = lower value
[5] = viability of PTEN-null HCT116 cells – cell-based, HCT116 clonal line, CellTiter-Glo, pilot screen (AID 824;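 active = viability at or below 27.92% in each of two runs, the all-compound median minus 4 SD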;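 also: 0% = 20 µM Hyamine control and 100% = vehicle cell control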); conditions: HCT116 PTEN-deleted viability, 60 h, at 10 µM, stronger effect = lower value
[6] = RAM pathway blockade in budding yeast – dse1pr::URA3 reporter, 5-FOA selection, pilot screen (AID 869;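 active = inhibition over a set limit, the all-compound mean plus 3 SD, in both replicate runs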;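 also: 0% = DMSO wells with no growth and 100% = 10 µM 1-NA-PP1 with full growth; RAM network block rescues cells from 5-FOA so hits raise OD615 growth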); conditions: S. cerevisiae dse1pr::URA3 5-FOA growth, OD615, 2 d; at 10 µM; stronger effect = higher value; strain carries analog-sensitive mutant Cbk1 kinase
[7] = RAM signaling pathway blockade in yeast – S. cerevisiae, Pdr1DBD-CYC8 efflux-inhibited sensitized strain, primary screen (AID 1298;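 active = RAM network inhibition above 8.4% in each of two replicates, 3 SD over the compound average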;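 also: 0% = DMSO untreated cells without growth and 100% = 10 µM 1-NA-PP1 full growth; higher means more yeast growth rescued from 5-FOA killing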); conditions: S. cerevisiae cbk1-as DSE1-URA3 strain, 5-FOA growth OD615, 2 d; at 50 µM; stronger effect = higher value

O=C1CC(NCc2ccc3c(c2)OCO3)C(=O)N1CCc1ccccc1 (centres undefined)
inactive: growth inhibition [1] -16% | growth inhibition [2] -11.1% | viability increase [3] -2.06% | viability [4] 102% | viability [5] 104% | inhibition [6] 1.88% | RAM network inhibition [7] 0.51%

COc1ccc(Cc2nnc(NC(=O)c3c(-c4ccccc4)noc3C)s2)cc1
inactive: growth inhibition [1] -14% | growth inhibition [2] -3.4% | viability increase [3] 0.94% | viability [4] 88.3% | viability [5] 85.2% | inhibition [6] 1.82% | RAM network inhibition [7] 5.46%

CCC(C)Sc1nc2c(cnn2-c2ccc(C)cc2)c(=O)[nH]1 (centres undefined)
inactive: growth inhibition [1] -13% | growth inhibition [2] -3.34% | viability increase [3] -3.06% | viability [4] 93.9% | viability [5] 88.9% | inhibition [6] 4.24% | RAM network inhibition [7] 0.41%

Cn1cc(S(=O)(=O)Nc2ccc(F)cc2F)c(=O)n(C)c1=O
inactive: growth inhibition [1] -11.6% | growth inhibition [2] 0.815% | viability increase [3] 0.9% | viability [4] 98.8% | viability [5] 95% | inhibition [6] 1.39% | RAM network inhibition [7] 1.28%

CCc1cccc(C)c1NC(=O)CN1C(=O)c2ccccc2S1(=O)=O
inactive: growth inhibition [1] -7.37% | growth inhibition [2] 1.46% | viability increase [3] -0.23% | viability [4] 98.3% | viability [5] 93.2% | inhibition [6] 0.955% | RAM network inhibition [7] 4.79%

COc1ccc(S(=O)(=O)N2CCN(Cc3c[nH]c4ccccc34)CC2)cc1
inactive: growth inhibition [1] -13.2% | growth inhibition [2] -14.2% | viability increase [3] -4.53% | viability [4] 80.7% | viability [5] 89.6% | inhibition [6] 2.11% | RAM network inhibition [7] 4.82%

C=CCn1c(SCC(=O)N2CCN(c3ccc(F)cc3)CC2)nnc1-c1ccco1
inactive: growth inhibition [1] 3.6% | growth inhibition [2] 1.48% | viability increase [3] -2.41% | viability [4] 60.7% | viability [5] 73.1% | inhibition [6] 1.71% | RAM network inhibition [7] 11.3%

CCOC(=O)Cn1c(=O)oc2cc(S(=O)(=O)N3CCCc4ccccc43)ccc21
inactive: growth inhibition [1] -8.26% | growth inhibition [2] -5.77% | viability increase [3] -1.08% | viability [4] 88.2% | viability [5] 96% | inhibition [6] 2.77% | RAM network inhibition [7] 6.73%

Cc1ccc(S(=O)(=O)NCC(=O)N2CCCCC2)cc1
inactive: growth inhibition [1] -11.1% | growth inhibition [2] -11.9% | viability increase [3] -1.13% | viability [4] 97.8% | viability [5] 102% | inhibition [6] 0.465% | RAM network inhibition [7] 1.88%

Cc1ccc(C2N(c3ccc(F)cc3)C(=O)C3CCCN32)cc1 (centres undefined)
inactive: growth inhibition [1] -0.945% | growth inhibition [2] -4.53% | viability increase [3] -1.55% | viability [4] 89.4% | viability [5] 97.3% | inhibition [6] 2.21% | RAM network inhibition [7] 4.87%

Cn1c(=O)c2c(nc(CN3CCN(Cc4ccccc4)CC3)n2Cc2ccc(Cl)cc2)n(C)c1=O
inactive: growth inhibition [1] -2.47% | growth inhibition [2] -13.5% | viability increase [3] -6.52% | inhibition [6] 1.27% | RAM network inhibition [7] 2.33%
active: viability [4] 8.81% | viability [5] 10.3%

Cn1cccc1Cc1nnc(SCC(=O)Nc2nccs2)n1CCc1ccccc1
inactive: growth inhibition [1] 19.9% | viability increase [3] -2.32% | viability [4] 103% | viability [5] 85.8% | inhibition [6] 1.12% | RAM network inhibition [7] 2.48%
active: growth inhibition [2] 62.6%

CCc1nnc(NC(=O)C(C)Sc2ccccc2)s1 (centres undefined)
inactive: growth inhibition [1] 6.98% | growth inhibition [2] 18.9% | viability increase [3] 1.53% | viability [4] 99.3% | viability [5] 98.1% | inhibition [6] 1.98% | RAM network inhibition [7] -0.83%

CN1CCN(CCCNC(=O)c2ccc(CS(=O)(=O)c3ccc(Br)cc3)o2)CC1
inactive: growth inhibition [1] -7.34% | growth inhibition [2] -12.5% | viability increase [3] -1.18% | viability [4] 95.3% | viability [5] 90.8% | inhibition [6] 1.38% | RAM network inhibition [7] -0.99%

O=C(NC(Cc1ccc2c(c1)OCO2)C(=O)N1CCCC1C(=O)O)c1ccccc1 (centres undefined)
inactive: growth inhibition [1] -2.82% | growth inhibition [2] 0.59% | viability increase [3] 0.05% | viability [4] 95.1% | viability [5] 98.1% | inhibition [6] 0.125% | RAM network inhibition [7] 6.49%

O=S(=O)(c1cccc2cccnc12)N(CCO)CCO
inactive: growth inhibition [1] -15.2% | growth inhibition [2] -15.5% | viability increase [3] -0.99% | viability [4] 103% | viability [5] 101% | inhibition [6] 2.62% | RAM network inhibition [7] 2.69%

O=C(NCCN1CCOCC1)c1ccc2c(c1)N(Cc1ccccc1)CCS2
inactive: growth inhibition [1] -1.33% | growth inhibition [2] -3.97% | viability increase [3] -2.25% | viability [4] 93.2% | viability [5] 94.5% | inhibition [6] 1.02% | RAM network inhibition [7] 6.44%

Source: PubChem BioAssay
